{"source": "paper PMC2775513", "about": "(Neuroscience, 2009)", "key": {"[1]": {"test_system": "cultured rat hypothalamic neurons", "assay": "Cytosolic Ca2+ measurement", "type": "cell-based", "conditions": "for neurons responding with fast calcium transient followed by oscillations / mean amplitude of the first spike, fast calcium transient followed by oscillations: INSL7 n=8/158, C-INSL7 n=11/276", "summary_of_the_method": "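Hypothalamic neurons from 1–3-day-old rats were papain-dissociated and cultured 5 days in Neurobasal-A/10% FCS with 1 μM cytosine arabinoside, then serum-free for 12 hr. Cells were loaded with 5 μM fura-2 AM (45 min, room temperature, dark), de-esterified 45 min, then superfused with HBSS at 1 ml/min. Peptide was applied at 10–1000 nM. 340/380 ratio (emission 510 nm, 0.3 Hz) was converted to [Ca2+]i.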"}, "[2]": {"test_system": "cultured rat hypothalamic neurons", "assay": "Cytosolic Ca2+ measurement", "type": "cell-based", "conditions": "for mean amplitude of the first spike of [Ca2+]i oscillations, Ca2+-free / rapid and transitory increase in [Ca2+]i (single spike, no plateau), Ca2+-free: Ca2+-free HBSS with 2.5 mM EGTA; for mean amplitude of the first spike of [Ca2+]i oscillations, Ca2+-free: INSL7 n=5/76, C-INSL7 n=7; for rapid and transitory increase in [Ca2+]i (single spike, no plateau), Ca2+-free: INSL7 n=11/76, C-INSL7 n=15", "summary_of_the_method": "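Cultured neonatal rat hypothalamic neurons (5 days, serum withdrawn 12 hr before) were loaded with 5 μM fura-2 AM for 45 min at room temperature and de-esterified 45 min. They were superfused with Ca2+-free HBSS containing 2.5 mM EGTA, and 100 nM peptide was applied. [Ca2+]i was derived from the 340/380 excitation ratio (emission 510 nm, 0.3 Hz). Responding cells were counted against cells tested.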"}, "[3]": {"test_system": "cultured rat hypothalamic neurons", "assay": "Membrane potential, optical imaging using DiSBAC4", "type": "cell-based", "conditions": "100 nM, DiSBAC4(3); for mean amplitude of membrane depolarization / mean amplitude of membrane hyperpolarization: resting potential −53 ± 2.1 mV; for mean amplitude of membrane depolarization: C-INSL7 n=7/153, INSL7 n=4; for mean amplitude of membrane hyperpolarization: C-INSL7 n=15/153, INSL7 n=6", "summary_of_the_method": "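Cultured neonatal rat hypothalamic neurons were loaded 30 min with DiSBAC4(3) in HBSS and superfused with 100 nM peptide. Fluorescence (excitation 480, emission 540 nm) was recorded at 10 points/min, background-subtracted. Calibration used 1 μM gramicidin in Na+-free solution with 17, 25 or 80 mM K+ (potentials by Nernst equation): a 1.092 fluorescence change equals 1 mV.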"}, "[4]": {"test_system": "[125I]C-INSL7 binding sites, rat brain membranes", "assay": "[125I]C-INSL7 binding to rat brain membranes", "conditions": "for inhibition of [125I]C-INSL7 binding: 1 to 1000 nM unlabeled peptide, ~0.3 nM [125I]C-INSL7, three independent experiments"}, "[5]": {"test_system": "C-INSL7 antiserum (rabbit polyclonal)", "assay": "Pre-absorption of C-INSL7 antiserum, immunohistochemistry of rat pons sections", "conditions": "1 μg/ml overnight"}, "[6]": {"test_system": "C-INSL7 antiserum (rabbit polyclonal)", "conditions": "ELISA; ref Phoenix Pharmaceuticals, Inc.; cited from earlier work"}, "[7]": {"test_system": "GPCR135", "conditions": "cells over-expressing GPCR135; ref Liu et al., 2003 a, b; cited from earlier work"}, "[8]": {"test_system": "GPCR145", "conditions": "cells over-expressing GPCR145 (so in the source); ref Liu et al., 2003 a, b; cited from earlier work"}, "[9]": {"test_system": "GPCR135", "conditions": "printed GPR135; ref Liu et al., 2003a, b; cited from earlier work"}, "[10]": {"test_system": "GPCR142", "conditions": "printed GPR142; ref Liu et al., 2003a, b; cited from earlier work"}, "[11]": {"molecular_target": "GPCR135 (Homo sapiens) (UniProt Q9NSD7)", "sequence (Q9NSD7 whole entry)": "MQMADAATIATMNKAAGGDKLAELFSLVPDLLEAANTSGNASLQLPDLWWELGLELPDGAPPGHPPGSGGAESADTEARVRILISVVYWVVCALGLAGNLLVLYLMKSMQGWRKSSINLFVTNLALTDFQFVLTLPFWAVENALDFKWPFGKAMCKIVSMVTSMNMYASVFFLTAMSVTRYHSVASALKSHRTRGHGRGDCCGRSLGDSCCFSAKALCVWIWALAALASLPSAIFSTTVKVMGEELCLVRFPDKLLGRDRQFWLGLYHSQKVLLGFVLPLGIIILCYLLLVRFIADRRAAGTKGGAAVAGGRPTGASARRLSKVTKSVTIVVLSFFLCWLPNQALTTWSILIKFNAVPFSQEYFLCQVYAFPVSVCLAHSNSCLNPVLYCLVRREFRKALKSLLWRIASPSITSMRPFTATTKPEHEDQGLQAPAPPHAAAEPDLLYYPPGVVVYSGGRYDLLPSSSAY", "assay": "radioligand binding", "conditions": "cited from earlier work"}, "[12]": {"molecular_target": "GPCR142 (Homo sapiens) (UniProt Q8TDU9)", "sequence (Q8TDU9 whole entry)": "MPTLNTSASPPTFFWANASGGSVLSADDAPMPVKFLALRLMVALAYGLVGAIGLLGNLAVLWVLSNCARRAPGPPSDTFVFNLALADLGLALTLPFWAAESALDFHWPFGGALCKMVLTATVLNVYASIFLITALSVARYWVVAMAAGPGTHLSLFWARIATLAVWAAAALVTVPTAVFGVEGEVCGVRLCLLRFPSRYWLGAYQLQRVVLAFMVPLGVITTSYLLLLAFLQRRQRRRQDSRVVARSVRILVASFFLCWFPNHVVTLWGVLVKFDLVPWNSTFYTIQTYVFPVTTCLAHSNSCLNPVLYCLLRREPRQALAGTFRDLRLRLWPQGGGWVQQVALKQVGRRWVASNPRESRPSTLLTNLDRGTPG", "assay": "radioligand binding", "conditions": "cited from earlier work"}}, "data": [{"substance": "C-peptide of human preproinsulin-like peptide 7 [C-INSL7]", "values": [{"measurement": "amplitude of the first spike of [Ca2+]i oscillations", "setting": "[1]; 10 nM, HBSS, fura-2, n = 6", "result": "137 ± 2.6", "unit": "nM"}, {"measurement": "stable (sustained) [Ca2+]i elevation", "setting": "[1]; 10 nM, HBSS, fura-2, n = 6", "result": "118 ± 2.4", "unit": "nM"}, {"measurement": "neurons responding with fast and sustained increase in [Ca2+]i", "setting": "[1]; 100 nM, HBSS, 36 of 276", "result": 13, "unit": "%"}, {"measurement": "neurons responding with fast calcium transient followed by oscillations", "setting": "[1]; 100 nM, HBSS", "result": 4, "unit": "%"}, {"measurement": "mean amplitude of the first spike, fast calcium transient followed by oscillations", "setting": "[1]; 100 nM, HBSS, fura-2", "result": "763 ± 4.2", "unit": "nM"}, {"measurement": "mean amplitude of fast and sustained increase in [Ca2+]i", "setting": "[1]; 100 nM, HBSS, fura-2, n=36/276", "result": "405 ± 3.1", "unit": "nM"}, {"measurement": "amplitude of the first spike of [Ca2+]i oscillations", "setting": "[1]; 1,000 nM, HBSS, fura-2, n = 7", "result": "1051 ± 9.8", "unit": "nM"}, {"measurement": "mean amplitude of fast and sustained increase in [Ca2+]i", "setting": "[1]; 1,000 nM, HBSS, fura-2, n = 8", "result": "731 ± 4.7", "unit": "nM"}, {"measurement": "concentration dependence of calcium oscillations", "setting": "[1]; 10, 100 and 1000 nM, HBSS", "result": "also in a concentration-dependent manner"}, {"measurement": "concentration dependence of fast and sustained increase in [Ca2+]i", "setting": "[1]; 10, 100 and 1000 nM, HBSS", "result": "in a concentration-dependent manner"}, {"measurement": "Δ[Ca2+]i, fast and sustained rise, after ryanodine pretreatment", "setting": "[1]; C-INSL7 100 nM, ryanodine 5 μM, 15 min pretreatment, n = 7", "result": "391 ± 3.6", "unit": "nM"}, {"measurement": "mean amplitude of the first spike of [Ca2+]i oscillations, Ca2+-free", "setting": "[2]; 100 nM", "result": "497 ± 3.6", "unit": "nM"}, {"measurement": "rapid and transitory increase in [Ca2+]i (single spike, no plateau), Ca2+-free", "setting": "[2]; 100 nM", "result": "231 ± 2.6", "unit": "nM"}, {"measurement": "cells responding with calcium oscillations, Ca2+-free", "setting": "[2]; 100 nM, Ca2+-free saline, 7 cells", "result": 5, "unit": "%"}, {"measurement": "cells responding with single Ca2+ spike, Ca2+-free", "setting": "[2]; 100 nM, Ca2+-free saline, 15 cells", "result": 11, "unit": "%"}, {"measurement": "fraction of neurons depolarized (n responding/tested)", "setting": "[3]", "result": "7/153"}, {"measurement": "fraction of neurons hyperpolarized (n responding/tested)", "setting": "[3]", "result": "15/153"}, {"measurement": "mean amplitude of membrane depolarization", "setting": "[3]", "result": "11 ± 1.6", "unit": "mV"}, {"measurement": "mean amplitude of membrane hyperpolarization", "setting": "[3]", "result": "7 ± 1.3", "unit": "mV"}, {"measurement": "inhibition of [125I]C-INSL7 binding", "setting": "[4]", "result": "in a dose-dependent manner"}, {"measurement": "Bmax", "setting": "[4]; homologous competition, ~0.3 nM [125I]C-INSL7, pH 7.4, room temperature, 1 hr, nonspecific: 1 μM C-INSL7, n=3", "result": "45.4 ± 20.5", "unit": "fmol/mg protein"}, {"measurement": "Kd", "setting": "[4]; homologous competition, ~0.3 nM [125I]C-INSL7, ~0.5 mg membranes, pH 7.4, room temperature, 1 hr, nonspecific: 1 μM C-INSL7, n=3", "result": "17.7 ± 8.2", "unit": "nM"}, {"measurement": "concentration of maximum inhibition of [125I]C-INSL7 binding", "setting": "[4]; unlabeled peptide 1 to 1000 nM", "result": 500, "unit": "nM"}, {"measurement": "immunoreactivity after pre-absorption of C-INSL7 antiserum with peptide", "setting": "[5]", "result": "immunoreactivity was not detected"}, {"measurement": "cross-reactivity with C-INSL7 antiserum", "setting": "[6]", "result": 100, "unit": "%"}]}, {"substance": "Recombinant human relaxin 3: Recombinant human relaxin 3", "values": [{"measurement": "GTPγS binding", "setting": "[7]", "result": "potently stimulated"}, {"measurement": "cAMP formation", "setting": "[7]", "result": "inhibited"}, {"measurement": "GTPγS binding", "setting": "[8]", "result": "potently stimulated"}, {"measurement": "cAMP formation", "setting": "[8]", "result": "inhibited"}]}, {"substance": "insulin-like peptide 7 [INSL7, reference compound]", "values": [{"measurement": "neurons responding with fast calcium transient followed by oscillations", "setting": "[1]; 100 nM, HBSS", "result": 5, "unit": "%"}, {"measurement": "mean amplitude of the first spike, fast calcium transient followed by oscillations", "setting": "[1]; 100 nM, HBSS, fura-2", "result": "1268 ± 39", "unit": "nM"}, {"measurement": "mean increase of [Ca2+]i, fast, transitory", "setting": "[1]; 100 nM, HBSS, fura-2, n=27/158", "result": "817 ± 6.3", "unit": "nM"}, {"measurement": "neurons responding with fast, transitory increase of [Ca2+]i", "setting": "[1]; 100 nM, HBSS, n=27/158", "result": 17, "unit": "%"}, {"measurement": "mean amplitude of the first spike of [Ca2+]i oscillations, Ca2+-free", "setting": "[2]; 100 nM", "result": "583 ± 7.4", "unit": "nM"}, {"measurement": "rapid and transitory increase in [Ca2+]i (single spike, no plateau), Ca2+-free", "setting": "[2]; 100 nM", "result": "307 ± 4.2", "unit": "nM"}, {"measurement": "fraction of neurons with [Ca2+]i oscillations, Ca2+-free (n responding/tested)", "setting": "[2]; 100 nM, Ca2+-free medium", "result": "5/76"}, {"measurement": "effect of Ca2+-free solution on calcium spike", "setting": "[2]; type 1 response, Ca2+-free vs normal solution", "result": "not significantly altered in a Ca^2+-free solution"}, {"measurement": "mean amplitude of membrane depolarization", "setting": "[3]", "result": "9 ± 2.6", "unit": "mV"}, {"measurement": "mean amplitude of membrane hyperpolarization", "setting": "[3]", "result": "5 ± 1.8", "unit": "mV"}, {"measurement": "inhibition of [125I]C-INSL7 binding", "setting": "[4]", "result": "did not inhibit"}, {"measurement": "binding affinity", "setting": "[9]", "result": "high affinity"}, {"measurement": "binding affinity", "setting": "[10]", "result": "high affinity"}]}, {"substance": "relaxin 3 (from UniProt Q8WXF3)", "values": [{"measurement": "Kd", "setting": "[11]", "result": 0.31, "unit": "nM"}, {"measurement": "Kd", "setting": "[12]", "result": 1.9, "unit": "nM"}]}, {"substance": "ryanodine [reference compound]", "values": [{"measurement": "effect of ryanodine pretreatment on C-INSL7-induced [Ca2+]i oscillations", "setting": "[1]; ryanodine 5 μM, 15 min, C-INSL7 100 nM", "result": "abolishing the [Ca^2+]i oscillations"}]}]}
